Test [1] has as its target T1, Histamine H3 receptor (Cavia porcellus, UniProt Q9JI35). Description: Antagonist activity at histamine H3 receptor in guinea pig jejunum assessed as effect on […] inhibition of electrically evoked contraction treated 20 mins after […]. It is filed as tissue-based. Particulars: read-out: pA2 (converted). A digest of the protocol: (§1)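 Guinea pig jejunum segments (2 cm) were electrically stimulated between platinum electrodes in Krebs buffer gassed with 95% O2/5% CO2 at 37 °C, with isotonic recording under 1.0 g tension. […] After 20 min, cumulative half-log (R)-α-methylhistamine concentration-response curves were recorded until the response stopped changing.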

The target in test [2] is T2, Histamine H1 receptor (Cavia porcellus, UniProt P31389). The experiment in a line: (§2) Antagonist activity at histamine H1 receptor in guinea pig ileum preincubated for 10 mins followed by histamine addition during 30 mins equilibration period with washing every 10 mins. It is filed as tissue-based. To be noted: read-out: pA2 (converted).
Test [3] addresses Histamine H1 receptor (Cavia porcellus) (UniProt P31389). The test is described as §2. In kind it is tissue-based.
Test [4] has as its system Rattus norvegicus. The experiment in a line: Reduction in food consumption in Lewis rat at 3 mg/kg, sc administered daily for 5 days relative to control.
The target of test [5] is Histamine H3 receptor (Homo sapiens, UniProt Q9Y5N1). The experiment in a line: Displacement of [3H]-Nalpha-Methylhistamine from recombinant human histamine H3 receptor expressed in HEK293 cells after 1 hr by liquid scintillation counting analysis. It is filed as cell-based. Background: Displacement assays read how much labelled ligand stays bound in the presence of the test substance.

Test [6] is filed under the species Homo sapiens. The experiment in a line: Selectivity ratio of Ki for recombinant human histamine H4 receptor expressed in CHO cell membranes to Ki for recombinant human histamine H3 receptor expressed in HEK293 cells. It is filed as cell-based.
Test [7] concerns the target T1, Histamine H3 receptor. Description: Antagonist activity at histamine H3 receptor in guinea pig jejunum assessed as effect on […] inhibition of electrically evoked contraction treated 20 mins after […] and measured after 1 hr equilibration followed by compound wash out every 10 mins. It is filed as tissue-based. To be noted: read-out: pA2 (converted). Summed up:
as §1

The target in test [8] is Histamine H3 receptor (Rattus norvegicus) (UniProt Q9QYN8). The experiment in a line: Antagonist activity at rat histamine H3 receptor assessed as reduction in histamine level in rat cortex at 3 mg/kg, sc administered for 5 consecutive days measured at 24 hrs post last dose by RIA or ELISA method. It is filed as organism-based. A digest of the protocol: (§3)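 Male rats aged 9-10 weeks (Wistar or Lewis, n = 8) received 3 mg kg⁻¹ per day s.c. for 5 days. Saline-dosed and ciproxifan-dosed groups were included. Rats were killed 24 h after the last injection. The cerebral cortex was dissected, frozen in liquid nitrogen, stored at -80 °C and homogenized in 3 volumes of water. Dopamine, noradrenaline and serotonin were measured by RIA; histamine by ELISA.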

Test [9] has the same target. The experiment in a line: Antagonist activity at rat histamine H3 receptor assessed as reduction in noradrenaline level in rat cortex at 3 mg/kg, sc administered for 5 consecutive days measured at 24 hrs post last dose by RIA or ELISA method. It is filed as organism-based. Summed up:
as §3

Test [10] has the same target. The experiment in a line: Antagonist activity at rat histamine H3 receptor assessed as reduction in dopamine level in rat cortex at 3 mg/kg, sc administered for 5 consecutive days measured at 24 hrs post last dose by RIA or ELISA method. It is filed as organism-based. A digest of the protocol: as §3
Background: An ELISA detects its analyte on a solid surface through an enzyme-linked reagent.

For test [11] the target is unchanged. The experiment in a line: Antagonist activity at rat histamine H3 receptor assessed as reduction in serotonin level in rat cortex at 3 mg/kg, sc administered for 5 consecutive days measured at 24 hrs post last dose by RIA or ELISA method. In kind it is organism-based. A digest of the protocol: as §3
The subject of test [12] is Rattus norvegicus. Description: Effect on cerebral MAO activity in rat at 3 mg/kg, sc administered for 5 consecutive days measured at 24 hrs post last dose by radioisotopic assay. It is filed as functional, organism-based. A digest of the protocol:
(§4)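 Cortex from rats given 3 mg kg⁻¹ per day s.c. for 5 days (n = 8) was taken 24 h after the last dose and homogenized in water. HNMT, MAO-A and MAO-B were measured radioisotopically. MAO-A used 5-[2-14C]hydroxytryptamine as substrate; MAO-B used β-[ethyl-1-¹⁴C]phenylethylamine. Clorgyline and deprenyl (final 10^-9 M) were used as inhibitors. Protein was measured by the Lowry method.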

Test [13] deals with Rattus norvegicus. The experiment in a line: Effect on cerebral HNMT activity in rat at 3 mg/kg, sc administered for 5 consecutive days measured at 24 hrs post last dose by radioisotopic assay. In kind it is functional, organism-based. Summed up: as §4
For test [14], the target named is Histamine H4 receptor (Homo sapiens, UniProt Q9H3N8). The experiment in a line: Displacement of [3H]histamine from human recombinant histamine H4 receptor expressed in CHO cell membranes after 1 hrs by liquid scintillation counting analysis.
Test [15] has as its target Histamine H3 receptor (Rattus norvegicus, UniProt Q9QYN8). Description: Displacement of [3H]-Nalpha-Methylhistamine from rat histamine H3 receptor expressed in HEK293T cell membranes after 120 mins by liquid scintillation counting analysis.
For test [16], the target named is T2, Histamine H1 receptor. The experiment in a line: Antagonist activity at histamine H1 receptor in guinea pig ileum preincubated for 10 mins followed by histamine addition during 30 mins equilibration period with washing every 10 mins. To be noted: read-out: pA2 (converted).
Test [17] relates to Rattus norvegicus. The experiment in a line: Reduction in pellet consumption in Wistar rat at 3 mg/kg, sc administered daily for 5 days relative to control. In kind it is functional. More on the design: scale not given: the % may be the effect or the level left. Summed up: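 Male rats aged 9-10 weeks were housed singly in metabolic cages with free access to feed and water. Wistar rats were used for one compound and Lewis rats for the others. After 1 day of adaptation, baseline intake was averaged over 3 days. Dosing was 3 mg kg⁻¹ per day s.c. for 5 days (n = 8), with saline controls (0.2 ml per day). Intake was recorded each morning as g feed per 100 g body mass.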

Calls of active or inactive are those of the source. No cut-off for these calls is given here.

T1 sequence (Q9JI35 whole entry): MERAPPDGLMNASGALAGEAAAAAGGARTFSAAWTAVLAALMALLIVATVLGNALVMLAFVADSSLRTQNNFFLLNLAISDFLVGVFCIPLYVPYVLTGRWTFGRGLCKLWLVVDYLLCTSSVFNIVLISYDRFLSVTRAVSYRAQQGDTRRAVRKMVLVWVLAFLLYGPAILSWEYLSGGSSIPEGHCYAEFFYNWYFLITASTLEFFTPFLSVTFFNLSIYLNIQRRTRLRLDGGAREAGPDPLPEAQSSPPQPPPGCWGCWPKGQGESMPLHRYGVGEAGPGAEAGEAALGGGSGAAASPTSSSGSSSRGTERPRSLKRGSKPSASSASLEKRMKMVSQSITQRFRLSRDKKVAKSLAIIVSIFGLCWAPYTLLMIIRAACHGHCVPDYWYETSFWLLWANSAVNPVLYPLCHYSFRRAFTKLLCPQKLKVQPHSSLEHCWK
Histamine H3 receptor (Rattus norvegicus, UniProt Q9QYN8), sequence (Q9QYN8 whole entry): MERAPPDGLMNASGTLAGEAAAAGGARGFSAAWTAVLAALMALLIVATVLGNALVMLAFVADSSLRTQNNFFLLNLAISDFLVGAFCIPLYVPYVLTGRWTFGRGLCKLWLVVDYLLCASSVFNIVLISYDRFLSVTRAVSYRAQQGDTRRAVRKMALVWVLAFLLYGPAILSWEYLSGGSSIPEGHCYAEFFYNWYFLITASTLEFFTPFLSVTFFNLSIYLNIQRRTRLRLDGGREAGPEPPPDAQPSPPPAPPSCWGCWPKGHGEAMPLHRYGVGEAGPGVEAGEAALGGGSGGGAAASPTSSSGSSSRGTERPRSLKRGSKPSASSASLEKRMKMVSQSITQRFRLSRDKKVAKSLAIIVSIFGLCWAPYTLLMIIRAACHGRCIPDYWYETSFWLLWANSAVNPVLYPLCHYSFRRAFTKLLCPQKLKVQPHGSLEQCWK
Histamine H3 receptor (Rattus norvegicus), sequence (Q9QYN8 whole entry): as above
Histamine H3 receptor (Homo sapiens, UniProt Q9Y5N1), sequence (Q9Y5N1 whole entry): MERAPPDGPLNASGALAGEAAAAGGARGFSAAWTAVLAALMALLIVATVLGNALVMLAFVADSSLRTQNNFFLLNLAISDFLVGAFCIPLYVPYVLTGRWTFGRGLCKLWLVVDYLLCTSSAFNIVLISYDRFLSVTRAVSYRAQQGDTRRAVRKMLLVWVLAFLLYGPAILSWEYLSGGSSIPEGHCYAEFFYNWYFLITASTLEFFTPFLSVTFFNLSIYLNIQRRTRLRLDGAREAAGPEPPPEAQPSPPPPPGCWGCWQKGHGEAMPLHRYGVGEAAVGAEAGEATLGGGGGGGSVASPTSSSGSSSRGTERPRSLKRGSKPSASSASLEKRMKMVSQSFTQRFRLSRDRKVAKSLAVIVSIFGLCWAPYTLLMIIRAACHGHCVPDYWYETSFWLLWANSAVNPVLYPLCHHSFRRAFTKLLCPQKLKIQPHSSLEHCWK
T2 sequence (P31389 whole entry): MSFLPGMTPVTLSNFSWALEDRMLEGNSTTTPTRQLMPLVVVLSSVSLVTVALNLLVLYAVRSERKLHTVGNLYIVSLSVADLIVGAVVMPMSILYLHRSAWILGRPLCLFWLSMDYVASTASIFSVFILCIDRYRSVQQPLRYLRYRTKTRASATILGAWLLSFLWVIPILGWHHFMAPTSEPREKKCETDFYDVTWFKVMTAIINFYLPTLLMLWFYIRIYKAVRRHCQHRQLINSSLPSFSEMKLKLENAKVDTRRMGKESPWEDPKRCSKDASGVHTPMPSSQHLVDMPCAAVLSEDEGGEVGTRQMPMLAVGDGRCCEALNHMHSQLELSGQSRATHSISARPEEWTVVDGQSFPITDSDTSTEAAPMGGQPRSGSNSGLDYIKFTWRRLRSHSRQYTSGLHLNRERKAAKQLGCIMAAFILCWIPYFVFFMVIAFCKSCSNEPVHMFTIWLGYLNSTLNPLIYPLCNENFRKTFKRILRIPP
Histamine H4 receptor, sequence (Q9H3N8 whole entry): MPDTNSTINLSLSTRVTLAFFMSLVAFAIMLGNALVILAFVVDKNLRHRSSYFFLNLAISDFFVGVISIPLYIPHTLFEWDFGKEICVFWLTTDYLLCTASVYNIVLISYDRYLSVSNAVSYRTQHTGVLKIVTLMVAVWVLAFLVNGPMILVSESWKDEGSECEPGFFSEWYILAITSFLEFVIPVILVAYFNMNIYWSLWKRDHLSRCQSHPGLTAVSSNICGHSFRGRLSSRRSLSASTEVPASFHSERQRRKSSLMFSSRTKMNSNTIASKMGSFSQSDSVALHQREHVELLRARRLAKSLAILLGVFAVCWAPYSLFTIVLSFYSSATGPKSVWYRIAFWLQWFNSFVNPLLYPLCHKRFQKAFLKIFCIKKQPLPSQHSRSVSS
Histamine H1 receptor (Cavia porcellus), sequence (P31389 whole entry): as the sequence (P31389 whole entry) above

For `N=C(NCCCCN1CCN(CCCCCCCOc2ccccc2)CC1)NCc1ccc(C(F)(F)F)cc1`, the Kb in test [1] was 10.7 nM; in test [2], 66.1 nM.
For the compound `c1ccc(OCCCCCCCN2CCN(CCCCCCCOc3ccccc3)CC2)cc1`, the Kb in test [1] was 1660 nM. The pA2 result in test [3] was “inactive”.
Consider `N=C(N)N(CCCCN1CCN(CCCCN(Cc2ccc(C(F)(F)F)cc2)C(=N)N)CC1)Cc1ccc(C(F)(F)F)cc1`, for which the values for the Kb in test [1] and in test [2] were 10.2 nM and 60.3 nM, respectively.
For `N=C(N)N(CCCCN1CCC(CCCCCCCOc2ccccc2)CC1)Cc1ccc(C(F)(F)F)cc1` the same measures were 12.6 nM and 64.6 nM.
In the same order, the values of `N=C(NCCCCN1CCN(CCCCCCCOc2ccccc2)CC1)NCc1ccccc1` are 7.94 nM and 79.4 nM.
For `O=C(c1ccc(OCCCc2c[nH]cn2)cc1)C1CC1`, the result in test [4] was Active.
With `N=C(N)N(CCCCN1CCN(CCCCCCCOc2ccccc2)CC1)Cc1ccc(Cl)cc1`, the inhibition constant (Ki) (usually the equilibrium dissociation constant of an inhibitor or competing ligand from its target) in test [5] is 275 nM; in test [14] it was 1070 nM; in [15], 25.1 nM. Moreover, the Ratio Ki in test [6] came out at 3.9. The Kb in [7] was 15.8 nM; in test [16] it was 240 nM. In addition, the outcome in test [8], in test [9], in test [12] and in [13] was inactive. Also, the outcome in [10] and in test [11] was Active. The same compound showed an Activity in [4] of 13.5%.
Consider `N=C(N)N(CCCCN1CCN(CCCCCCCOc2ccccc2)CC1)Cc1ccc([N+](=O)[O-])cc1`, for which the Ki in test [5] is 145 nM; in [14] it was 1200 nM; in test [15], 15.8 nM. The Ratio Ki in [6] turned out to be 8.3. Further, the Kb in test [7] is 3.72 nM; in test [16], 224 nM. In addition, in [17], the Activity was found to be 10%. Also, the result in test [8], in test [9], in test [12] and in test [13] was inactive. The outcome in [10] and in [11] was Active.
Turning to `N=C(N)N(CCCCN1CCN(CCCCCCCOc2ccccc2)CC1)Cc1ccc(C(F)(F)F)cc1`, the Kb in [16] is 347 nM.
Turning to `N#C/N=C(\N)N(CCCCN1CCN(CCCCCCCOc2ccccc2)CC1)Cc1ccccc1`, the Kb is 50.1 nM in [1] and 107 nM in test [2].
For the compound `S=C(NC1CCCCC1)N1CCC(c2cnc[nH]2)CC1` [THIOPERAMIDE], the Kb in test [1] was 1.05 nM.
As to `N=C(N)N(CCCCN1CCN(CCCCCCCOc2ccccc2)CC1)Cc1ccccc1`, the Ki in test [5] is 158 nM; in test [14] it was 3240 nM; in test [15] it was 12.6 nM. Besides, the Ratio Ki in test [6] amounted to 20.9. For the same compound, the result in test [8], in [9], in test [12] and in [13] was inactive. The result in test [10], in test [11] and in test [4] was Active. Further, the Kb in test [16] is 200 nM.
For `N=C(N)N(CCCCCCCOc1ccccc1)Cc1ccccc1`, the Kb in test [1] was 1660 nM; in [2] it was 158 nM.
For `N=C(N)N(CCCCC1CCN(CCCCCCCOc2ccccc2)CC1)Cc1ccc(C(F)(F)F)cc1` the same measures were 4.47 nM and 126 nM.

The values above are taken from ChEMBL document CHEMBL4480372, “Design, synthesis, and in vitro and in vivo characterization of 1-{4-[4-(substituted)piperazin-1-yl]butyl}guanidines and their piperidine analogues as histamine H3 receptor antagonists” (Medchemcomm, 2019).
